# Results taken from ChEMBL document CHEMBL4765431, “Novel phthalide derivatives: Synthesis and anti-inflammatory activity in vitro and in vivo” (Eur J Med Chem, 2020).
# Calls of active or inactive are those of the source. No cut-off for these calls is given here.
# Tests used:
# RAW264.7 [1] = test: Cytotoxicity against mouse RAW264.7 cells assessed as reduction in cell viability at 20 uM incubated for 24 hrs by MTT assay; assay type: cell-based; details: raw264.7, 24 h
# Method in brief: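 RAW264.7 cells (1 × 10^4/well, used 24 h after seeding) exposed to 20 µM for 24 h. MTT (5 mg/mL stock) added for 4 h, supernatant removed, crystals dissolved in DMSO with 10–15 min shaking, absorbance at 492 nm.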
# RAW264.7 [2] = test: Antiinflammatory activity in mouse RAW264.7 cells assessed as inhibition of LPS-induced nitric oxide production preincubated for 1 hr followed by LPS stimulation and measured after 24 hrs by Griess reagent-based assay; assay type: functional, cell-based
# RAW264.7 [3] = test: Cytotoxicity against mouse RAW264.7 cells assessed as reduction in cell viability incubated for 24 hrs in presence of LPS by MTT assay; assay type: cell-based; details: RAW264.7, 24 h
# RAW264.7 [4] = test: Cytotoxicity against mouse RAW264.7 cells assessed as reduction in cell viability incubated for 24 hrs in absence of LPS by MTT assay; assay type: cell-based; details: RAW264.7, 24 h
# RAW264.7 [5] = test: Antiinflammatory activity in mouse RAW264.7 cells assessed as inhibition of LPS-induced nitric oxide production at 10 uM preincubated for 1 hr followed by LPS stimulation and measured after 24 hrs by Griess reagent-based assay relative to control; assay type: functional; details: time 25 hrs
# Method in brief: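 RAW264.7 cells (7 × 10^4/well, used 24 h after seeding) in DMEM with 10% heat-inactivated FBS, 37 °C, 5% CO2. Pretreated 1 h with compound (10 µM screen; 0.625–10 µM dose series), then LPS 0.5 µg/mL for 24 h. Supernatant mixed 1:1 with Griess reagent, 15 min at room temperature, absorbance read at […].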
# Rattus norvegicus [6] = test: Antiarthritic activity in Sprague-Dawley rat model of CFA-induced arthritis assessed as intact joint cavity at 60 mg/kg, ig administered daily for 28 days starting from 14 days post-immunization and measured every 3 days by H and E staining based histopathological analysis; assay type: functional, organism-based; details: time 28.0 day
# Rattus norvegicus [7] = test: Antiarthritic activity in Sprague-Dawley rat model of arthritis assessed as decrease in CFA-induced synovial hyperplasia at 60 mg/kg, ig administered daily for 28 days starting from 14 days post-immunization and measured every 3 days by H and E staining based histopathological analysis; assay type: functional, organism-based; details: time 28.0 day
SMILES,Activity (RAW264.7 [1]),IC50 (RAW264.7 [2]),IC50 (RAW264.7 [3]),IC50 (RAW264.7 [4]),inhibition at 10 µM (RAW264.7 [5]),Activity (Rattus norvegicus [6]),Activity (Rattus norvegicus [7])
COCCOc1ccc(C(O)C2OC(=O)c3c(OC)cc(OC)cc32)cc1 (stereo unspecified),Non-Toxic,> 10 µM,> 40 µM,> 40 µM,41.4%,–,–
COc1ccc(C(O)C2OC(=O)c3c(OC)cc(OC)cc32)cc1 (stereo unspecified),Non-Toxic,> 10 µM,> 40 µM,> 40 µM,38.7%,–,–
O=C1OC(Cc2nc(-c3ccccc3)no2)c2ccccc21 (stereo unspecified),Non-Toxic,> 10 µM,> 40 µM,> 40 µM,13%,–,–
CCOCCOc1ccc(C(O)C2OC(=O)c3c(OC)cc(OC)cc32)cc1 (stereo unspecified),Non-Toxic,> 10 µM,> 40 µM,> 40 µM,42.9%,–,–
COCCCCOc1ccc(C(O)C2OC(=O)c3c(OC)cc(OC)cc32)cc1 (stereo unspecified),Non-Toxic,8.21 µM,> 40 µM,> 40 µM,50.3%,–,–
COc1cc(OC)c2c(c1)C(C(O)c1ccc(OCc3ccc(OC(F)(F)F)cc3)cc1)OC2=O (stereo unspecified),Non-Toxic,8.14 µM,> 40 µM,> 40 µM,62.8%,–,–
COc1cc(OC)c2c(c1)C(C(O)c1ccc(OCc3ccc(Cl)cc3)cc1)OC2=O (stereo unspecified),Non-Toxic,4.32 µM,> 40 µM,> 40 µM,75.1%,–,–
CCCOc1ccc(C(O)C2OC(=O)c3c(OC)cc(OC)cc32)cc1 (stereo unspecified),Non-Toxic,9.26 µM,> 40 µM,> 40 µM,53.2%,–,–
COc1cc(OC)c2c(c1)C(C(O)c1ccc(O)cc1)OC2=O (stereo unspecified),Non-Toxic,> 10 µM,> 40 µM,> 40 µM,46.1%,–,–
Cc1noc(CC2OC(=O)c3ccccc32)n1 (stereo unspecified),Non-Toxic,> 10 µM,> 40 µM,> 40 µM,24.3%,–,–
COc1cc(OC)c2c(c1)C(C(O)c1ccc(OCC(C)C)cc1)OC2=O (stereo unspecified),Non-Toxic,> 10 µM,> 40 µM,> 40 µM,48.6%,–,–
COc1cc(OC)c2c(c1)C(C(O)c1ccc(OCc3ccccc3)cc1)OC2=O (stereo unspecified),Non-Toxic,> 10 µM,> 40 µM,> 40 µM,41.2%,–,–
CCCCOc1ccc(C(O)C2OC(=O)c3c(OC)cc(OC)cc32)cc1 (stereo unspecified),Non-Toxic,1.8 µM,> 40 µM,> 40 µM,83.7%,–,–
COc1cc(OC)c2c(c1)C(C(O)c1ccc(OCc3ccc(C)cc3)cc1)OC2=O (stereo unspecified),Non-Toxic,3.12 µM,> 40 µM,> 40 µM,82.1%,–,–
COC1=C[C@@H]2[C@@H]3Cc4ccc(OC)c(O)c4[C@]2(CCN3C)CC1=O,–,–,–,–,–,Active,Active
COc1cc(OC)c2c(c1)C(C(O)c1ccc(OCc3ccc(C#N)cc3)cc1)OC2=O (stereo unspecified),Non-Toxic,7.36 µM,> 40 µM,> 40 µM,60.8%,–,–

SMILES,Activity (RAW264.7 [1]),IC50 (RAW264.7 [2]),IC50 (RAW264.7 [3]),IC50 (RAW264.7 [4]),inhibition at 10 µM (RAW264.7 [5]),Activity (Rattus norvegicus [6]),Activity (Rattus norvegicus [7])
CCOc1ccc(C(O)C2OC(=O)c3c(OC)cc(OC)cc32)cc1 (stereo unspecified),Non-Toxic,> 10 µM,> 40 µM,> 40 µM,43.2%,–,–
O=C1OC(Cc2nc(-c3ccc(Oc4ccccc4)cc3)no2)c2ccccc21 (stereo unspecified),Non-Toxic,> 10 µM,> 40 µM,> 40 µM,10%,–,–
C=CCCOc1ccc(C(O)C2OC(=O)c3c(OC)cc(OC)cc32)cc1 (stereo unspecified),Non-Toxic,1.33 µM,> 40 µM,> 40 µM,87.2%,–,–
COCCCOc1ccc(C(O)C2OC(=O)c3c(OC)cc(OC)cc32)cc1 (stereo unspecified),Non-Toxic,1.26 µM,> 40 µM,> 40 µM,89.5%,–,–
COc1cc(OC)c2c(c1)C(C(O)c1ccc(OCc3ccc(Br)cc3)cc1)OC2=O (stereo unspecified),Non-Toxic,6.53 µM,> 40 µM,> 40 µM,68.1%,–,–
O=C1OC(Cc2nc(Cc3ccccc3)no2)c2ccccc21 (stereo unspecified),Non-Toxic,> 10 µM,> 40 µM,> 40 µM,25.1%,–,–
COc1ccc(/C=C2\OC(=O)c3c(OC)cc(OC)cc32)cc1,Non-Toxic,> 10 µM,> 40 µM,> 40 µM,36.3%,–,–
CCCCCCOc1ccc(C(O)C2OC(=O)c3c(OC)cc(OC)cc32)cc1 (stereo unspecified),Non-Toxic,5.36 µM,> 40 µM,> 40 µM,62.2%,–,–
COc1cc(OC)c2c(c1)/C(=C/c1ccc(OCc3ccc(F)cc3)cc1)OC2=O,Non-Toxic,> 10 µM,> 40 µM,> 40 µM,48.2%,–,–
O=C1OC(Cc2nc(-c3ccc(-c4ccccc4)cc3)no2)c2ccccc21 (stereo unspecified),Non-Toxic,> 10 µM,> 40 µM,> 40 µM,25.2%,–,–
COc1cc(OC)c2c(c1)C(C(O)c1ccc(OCCOc3ccccc3)cc1)OC2=O (stereo unspecified),Non-Toxic,> 10 µM,> 40 µM,> 40 µM,41.2%,–,–
COc1cc(OC)c2c(c1)C(C(O)c1ccc(OCc3ccc(OC(F)F)cc3)cc1)OC2=O (stereo unspecified),Non-Toxic,5.03 µM,> 40 µM,> 40 µM,67.6%,–,–
COc1cc(OC)c2c(c1)/C(=C/c1ccc(OCc3ccccc3)cc1)OC2=O,Non-Toxic,> 10 µM,> 40 µM,> 40 µM,44.3%,–,–
COc1cc(OC)c2c(c1)C(C(O)c1ccc(OCC3CCCCC3)cc1)OC2=O (stereo unspecified),Non-Toxic,> 10 µM,> 40 µM,> 40 µM,27.4%,–,–
COc1ccc2c(c1)c(CC(=O)O)c(C)n2C(=O)c1ccc(Cl)cc1 [INDOMETHACIN],–,> 10 µM,> 40 µM,> 40 µM,61.6%,–,–
